Experimental data as given in ChEMBL document CHEMBL1122781, “[(Aminomethyl)aryloxy]acetic acid esters. A new class of high-ceiling diuretics. 1. Effects of nitrogen and aromatic nuclear substitution” (J Med Chem, 1984).

Columns and labels:
[1] = Diuretic activity was evaluated by measuring amount of K+ during 0-6 h in urine of […] at 10 mg/kg, po; type: ADME, organism-based; design: dose 10 mg/kg, route oral; conditions: simiiformes, in vivo
In short: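 Male and female cynomolgus monkeys, fasted 16–18 h with water until dosing, six per dose. Compound or vehicle was given by pediatric nasogastric tube, followed at once by a 50 mL/kg water load. Monkeys were kept in metabolism cages without food or water for 6 h. Urine was collected at 0–1, 1–2, 2–4 and 4–6 h, and volume, electrolytes, uric acid and glucose were measured.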

Rattus norvegicus = assay: Diuretic activity was evaluated by measuring amount of K+ during 0-6 hr in urine of normotensive saline loaded rats at 10.0mg/kg, po; type: ADME, organism-based; conditions: in vivo, 10 mg/kg
In short: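 Male Sprague–Dawley rats (275–375 g), fed and watered ad libitum before testing but not during it, eight per group. Compound in 0.2% methylcellulose/water given orally at 2 mL/kg, immediately followed by a 0.9% saline load equal to 5% of body weight. Rats were kept in individual metabolism cages. Urine was sampled at 2, 6 and 24 h for volume, Na+, K+, Cl−, uric acid and osmolality.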

[2] = Diuretic activity was evaluated by measuring amount of K+ during 0-6 hr in urine of normotensive water loaded monkey at 3mg/kg, po; conditions: simiiformes, in vivo

In the case of `CCOC(=O)COc1ccc(C(=O)c2ccc(O)c(CN)c2)c(Cl)c1Cl.Cl`, the Diuretic activity [1] is reported as 1.3 m equiv kg-1, the Diuretic activity (Rattus norvegicus) is reported as 3.3 m equiv kg-1 and the Diuretic activity [2] is reported as 1.1 m equiv kg-1.
